Source: PubChem BioAssay
T cruzi HTS = inhibitors of intracellular Trypanosoma cruzi. intracellular Trypanosoma cruzi in host cells, plate reader. activity score (inhibition), % at 5.01 µM. 22,000 compounds, 4.9% hits. AID 651903; in the data active = activity score above about 55%;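 also: parasites and compound incubated about four days before reading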
A1 apoptosis 2 = A1 inhibition read as caspase activation | MEF A1-2A-BIM cells, caspase-Glo luminescence, 3 h; percent of clofoctol response, DMSO zero | caspase activation, % (concentration not given with the values) | 24,000 tested, under 10 active | AID 2465; in the data active = caspase activation above about 5.9%
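Material: mouse embryonic fibroblasts co-expressing A1 and BIM (A1-2A-BIM), primed for A1 dependence / Quantity: 2500 cells/well / Buffer or medium: RPMI-1640 growth medium with 10% FBS / Doses: 50 nL compound per well, pinned / Schedule: 3 h compound exposure at 37 °C / Signal: Caspase-Glo luminescence (DEVD substrate) / Measure: Caspase-3/7 activation, seen as rise in luminescence signal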
INS-1E ATP HTS = INS-1E beta cell protection from cytokine death | INS-1E cytokine-induced death, ATP luminescence, 48 h; normalised: neutral wells 0, positive control 100 | protection from cytokine-induced ATP loss, % at 10 µM | 20,000 compounds, 0.1% hits | AID 488910;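 active = mean replicate protection from cytokine-induced ATP loss at least 50% and at least 75% of replicates each reaching 50%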
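Assay system: INS-1E rat insulinoma cells. Amount: 8000 cells per well. Medium: phenol-red-free RPMI with 5% fetal bovine serum. Reagent: IL-1β, TNF-α and IFN-γ cytokine mix. Doses: one compound concentration, pin transfer. Schedule: 48 h co-treatment, 10 min post-lysis read. Detection: CellTiter-Glo luminescence measuring cellular ATP.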
Each line names hits and unclear results; the compound was inactive in the other large screens. The entries come from a sample that favours hits as a whole.

COC(=O)CCCCCCC(=O)N/N=C/c1ccc(N(C)CCO)cc1	none
Cc1ccc(S(=O)(=O)N(C)C[C@H]2Oc3ccc(NC(=O)Nc4ccc(C(F)(F)F)cc4)cc3C(=O)N([C@@H](C)CO)C[C@H]2C)cc1	T cruzi HTS 64.1
O=C(NO)c1cccc(C(=O)N/N=C/c2nccs2)c1	none
CC(C)(C)OC(=O)N1CCC[C@H]1/C=N/NC(=O)CCCCCCC(=O)Nc1ccccc1O	none (no result: A1 apoptosis 2)
C[C@H](CO)N1C[C@H](C)[C@@H](CN(C)Cc2ccc(Oc3ccccc3)cc2)Oc2ccc(N(C)C)cc2C1=O	T cruzi HTS 71
C[C@@H]1CN([C@H](C)CO)C(=O)c2cccc(NC(=O)Nc3ccc(C(F)(F)F)cc3)c2O[C@@H]1CN(C)CC1CC1	none
C[C@H](CO)N1C[C@H](C)[C@@H](CN(C)C(=O)Nc2ccc(C(F)(F)F)cc2)Oc2c(NC(=O)Nc3ccc(C(F)(F)F)cc3)cccc2C1=O	T cruzi HTS 78.0
C[C@@H]1CN([C@H](C)CO)C(=O)Cc2cc(NC(=O)Nc3ccc(F)cc3)ccc2O[C@@H]1CN(C)Cc1ccc(C(F)(F)F)cc1	T cruzi HTS 60.2
COC(=O)CCCCCCC(=O)N/N=C/c1ccc(C#N)cc1	none (no result: A1 apoptosis 2)
C[C@H]1CN([C@@H](C)CO)C(=O)c2cc(N(C)C)ccc2O[C@H]1CN(C)Cc1ccc(-c2ccccc2)cc1	none (no result: A1 apoptosis 2)
O=C(N/N=C/c1ccc(O)c(O)c1)c1ccccn1	none (no result: T cruzi HTS, INS-1E ATP HTS)
C[C@@H]1CN([C@@H](C)CO)C(=O)c2cccc(NC(=O)c3ccncc3)c2O[C@@H]1CN(C)Cc1ccncc1	none (no result: A1 apoptosis 2)
O=C(NO)c1ccc(C(=O)N/N=C/c2ccoc2)cc1	none
C[C@@H]1CN([C@H](C)CO)C(=O)Cc2cc(NC(=O)C3CCCCC3)ccc2O[C@H]1CN(C)Cc1ccc(-c2ccccc2)cc1	T cruzi HTS 57.4
Cc1noc(C)c1S(=O)(=O)Nc1ccc2c(c1)CC(=O)N([C@H](C)CO)C[C@H](C)[C@H](CN(C)Cc1ccc(C(=O)Nc3ccccc3N)cc1)O2	T cruzi HTS 76 (no result: A1 apoptosis 2)
C[C@H](CO)N1C[C@H](C)[C@@H](CN(C)Cc2ccc(-c3ccccc3)cc2)Oc2ccc(NC(=O)Nc3ccc(C(F)(F)F)cc3)cc2C1=O	none (no result: A1 apoptosis 2)
C[C@@H]1CCCCO[C@H](CN(C)CC2CCCCC2)[C@@H](C)CN([C@H](C)CO)C(=O)c2cc(NC(=O)Nc3ccc4c(c3)OCO4)ccc2O1	T cruzi HTS 79 (no result: A1 apoptosis 2)
O=c1[nH]c(=O)c2cc(Br)ccc2[nH]1	none (no result: T cruzi HTS, INS-1E ATP HTS)
Cc1ccc(S(=O)(=O)Nc2ccc3c(c2)CC(=O)N([C@H](C)CO)C[C@@H](C)[C@@H](CN(C)CC2CCCCC2)O3)cc1	none (no result: A1 apoptosis 2)
C[C@@H]1CN([C@@H](C)CO)C(=O)c2cccc(NC(=O)Nc3ccc(F)cc3)c2O[C@@H]1CN(C)S(=O)(=O)c1ccccc1	none
C[C@@H]1CN([C@@H](C)CO)C(=O)c2cc(NC(=O)Nc3ccc(C(F)(F)F)cc3)ccc2O[C@H]1CN(C)Cc1ccc(-c2ccccc2)cc1	none
COC(=O)CCCCCCC(=O)N/N=C/c1cc(OC)ccc1Br	none (no result: A1 apoptosis 2)
C[C@@H]1CN([C@H](C)CO)C(=O)Cc2cc(NC(=O)C3CCCCC3)ccc2O[C@@H]1CN(C)Cc1ccc(-c2ccccc2)cc1	T cruzi HTS inconclusive
COc1cccc(S(=O)(=O)N(C)C[C@@H]2Oc3ncc(C#Cc4cccc(F)c4)cc3C(=O)N([C@H](C)CO)C[C@@H]2C)c1	T cruzi HTS 64.9 (no result: A1 apoptosis 2, INS-1E ATP HTS)
Cc1nc(S(=O)(=O)N[C@H]2CCN(Cc3cccc(OCCO)c3)C2)cn1C	none (no result: T cruzi HTS, INS-1E ATP HTS)
C[C@@H]1CN([C@H](C)CO)C(=O)c2cccc(NC(=O)c3ccc(-c4nccs4)cc3)c2O[C@H]1CN(C)Cc1ccc2c(c1)OCO2	none (no result: A1 apoptosis 2)
Cc1cc(C(=O)Nc2cccc3c2O[C@H](CN(C)Cc2ccc(C(=O)Nc4ccccc4N)cc2)[C@@H](C)CN([C@@H](C)CO)C3=O)n(C)n1	none (no result: A1 apoptosis 2)
C[C@@H]1CN([C@H](C)CO)C(=O)Cc2cc(NC(=O)C3CCCCC3)ccc2O[C@H]1CN(C)Cc1ccc(C(F)(F)F)cc1	T cruzi HTS 58.0 (no result: A1 apoptosis 2)
COc1cc(Br)c(/C=N/NC(=O)CCCCCCC(=O)O)cc1OC	none
C[C@@H]1CN([C@@H](C)CO)C(=O)c2cccc(NC(=O)c3nc4ccccc4s3)c2O[C@H]1CN(C)Cc1ccc(C(F)(F)F)cc1	T cruzi HTS 64.1
C[C@@H]1CN([C@H](C)CO)C(=O)c2cccc(NC(=O)c3ccncc3)c2O[C@@H]1CN(C)Cc1ccc(Cl)c(Cl)c1	T cruzi HTS 76
C[C@H]1CN([C@@H](C)CO)C(=O)c2cccc(NC(=O)c3ccc(-c4nccs4)cc3)c2O[C@H]1CN(C)Cc1ccc(Oc2ccccc2)cc1	none
C[C@H](CO)N1C[C@H](C)[C@H](CN(C)Cc2ccc(C(=O)Nc3ccccc3N)cc2)Oc2c(cccc2N(C)C)C1=O	T cruzi HTS 56 (no result: A1 apoptosis 2)
C[C@@H]1CN([C@H](C)CO)C(=O)c2cccc(NC(=O)Nc3cccc4ccccc34)c2O[C@H]1CN(C)C(=O)NC1CCCCC1	none
C[C@@H]1CN([C@@H](C)CO)C(=O)Cc2cc(NC(=O)Nc3ccc(C(F)(F)F)cc3)ccc2O[C@@H]1CN(C)Cc1ccc(-c2ccccc2)cc1	T cruzi HTS 67
COC(=O)CCCCCCC(=O)N/N=C/c1cc(I)cc(I)c1O	T cruzi HTS 88
COC(=O)CCCCCCC(=O)N/N=C/c1cc(Br)cs1	none
COc1ccc(NC(=O)Nc2cccc3c2O[C@H](CN(C)Cc2ccc(Cl)c(Cl)c2)[C@H](C)CN([C@H](C)CO)C3=O)cc1	none (no result: A1 apoptosis 2)
C=CCNC(=O)[C@@H]1[C@H]2C(=O)O[C@H](c3ccccc3)[C@H](c3ccccc3)N2[C@H](c2ccccc2OCCO)[C@@]12C(=O)Nc1ccccc12	none (no result: T cruzi HTS, INS-1E ATP HTS)
Cc1ccccc1/C=N/NC(=O)CCCCCC(=O)O	none
COc1ccc(C#Cc2ccc3c(c2)[C@]2(C(=O)N3)[C@H](c3ccc(O)cc3)N3[C@H](c4ccccc4)[C@H](c4ccccc4)OC(=O)[C@H]3[C@@H]2C(N)=O)cc1	none (no result: T cruzi HTS, INS-1E ATP HTS)
CC12N=C3SCC(=O)N3[C@H](c3ccccc3O1)[C@H]2CO	none (no result: T cruzi HTS, INS-1E ATP HTS)
C[C@H](CO)N1C[C@H](C)[C@H](CN(C)Cc2ccc(-c3ccccc3)cc2)Oc2ccc(NC(=O)Nc3ccc4c(c3)OCO4)cc2C1=O	none (no result: INS-1E ATP HTS)
C[C@@H]1CN([C@H](C)CO)C(=O)c2cccc(NC(=O)c3nc4ccccc4s3)c2O[C@H]1CN(C)S(=O)(=O)c1ccccc1	none (no result: A1 apoptosis 2)
C[C@@H]1CN([C@@H](C)CO)C(=O)c2cc(NC(=O)Nc3ccc(C(F)(F)F)cc3)ccc2O[C@H]1CN(C)S(=O)(=O)c1ccccc1	T cruzi HTS 67.7
C[C@H]1CN([C@@H](C)CO)C(=O)c2cc(NC(=O)Nc3ccccc3)ccc2O[C@H]1CN(C)Cc1ccc(C(=O)Nc2ccccc2N)cc1	none (no result: A1 apoptosis 2)
